From ChEMBL document CHEMBL2346560, “Structure and function of a potent lipopolysaccharide-binding antimicrobial and anti-inflammatory peptide” (J Med Chem, 2013)
≈ marks a conversion by molar mass, not a printed value. Calls of active or inactive are those of the source. No cut-off for these calls is given here. Bridge positions count the residues as written; N and C are the ends. Peptide text beside a SMILES is read from it.

Legend:
Pseudomonas aeruginosa [1] = experiment: Antibacterial activity against ampicillin, benzylpencillin-resistant Pseudomonas aeruginosa 08031205 after 16 hrs by broth dilution method; assay type: functional; conditions: Pseudomonas aeruginosa, 08031205, 16 h
Method in brief: (§1)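 MIC read-out, reported in µg/mL with µM equivalents. Each value is the mean of three independent experiments, each run in duplicate.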

Candida albicans [2] = experiment: Antifungal activity against Candida albicans ATCC 2002 treated with PBS after 16 hrs by broth dilution method; assay type: functional; conditions: ATCC 2002, 16 h
Method in brief: (§2)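 Salt sensitivity of the MIC. Peptide was tested in water, NaCl, CaCl2, MgCl2 or PBS (Na2HPO4-NaH2PO4, pH 7.4), with every salt at 150 mM. Values are means of three independent experiments, each run in duplicate.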

Pseudomonas aeruginosa [3] = experiment: Antibacterial activity against ampicillin, benzylpencillin-resistant Pseudomonas aeruginosa 08031014 after 16 hrs by broth dilution method; assay type: functional; conditions: Pseudomonas aeruginosa, 08031014, 16 h; method in brief: as §1
RAW264.7 [4] = experiment: Cytotoxicity against mouse RAW264.7 cells at 50 ug/mL after 24 hrs by MTT assay relative to control; assay type: cell-based; conditions: raw264.7, 24 h
Pseudomonas aeruginosa [5] = experiment: Antibacterial activity against Pseudomonas aeruginosa ATCC 27853 after 16 hrs by broth dilution method; assay type: functional; conditions: ATCC 27853, 16 h
Method in brief: (§3)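 MIC determined by an earlier in-house method. Values are means of three independent experiments, each run in duplicate.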

Candida albicans [6] = experiment: Antifungal activity against Candida albicans ATCC 2002 after 16 hrs by broth dilution method; assay type: functional; conditions: ATCC 2002, 16 h; method in brief: as §1
Bacillus subtilis [7] = experiment: Antibacterial activity against Bacillus subtilis 6633 treated with water after 16 hrs by broth dilution method; assay type: functional; conditions: Bacillus subtilis, 6633, 16 h; method in brief: as §2
RAW264.7 [8] = experiment: Antiinflammatory activity in mouse RAW264.7 cells assessed as inhibition of LPS-induced TNF alpha production at 20 ug/mL after 24 hrs by ELISA relative to control; assay type: functional; conditions: RAW264.7, 24 h
Method in brief: (§4)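 RAW 264.7 cells (2 × 10^5) were plated and allowed to adhere. They were given peptide (2.5, 5, 10, 20 µg/mL) with or without LPS (E. coli 055:B5, 20 ng/mL) for 24 h. Supernatant TNF-α, IL-6 and MCP-1 were measured by ELISA at A450. Controls were LPS alone and untreated cells. Mean ± SEM of three separate experiments.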

Staphylococcus aureus = experiment: Antibacterial activity against Staphylococcus aureus ATCC 2592 treated with PBS after 16 hrs by broth dilution method; assay type: functional; conditions: ATCC 2592, 16 h; method in brief: as §2
Escherichia coli [9] = experiment: Bactericidal activity against Escherichia coli ATCC 25922 at MIC after 120 mins by colony counting assay (reference value: 1868.3 CFU); assay type: functional
RAW264.7 [10] = experiment: Antiinflammatory activity in mouse RAW264.7 cells assessed as inhibition of LPS-induced TLR4 expression preincubated for 1 hr prior to LPS-challenge measured after 3 hrs by Western blotting analysis; assay type: functional, cell-based
Method in brief: (§5)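 RAW 264.7 cells (1 × 10^6/well) were serum-starved in RPMI-1640 for 16 h. They were pretreated with peptide (0, 5, 10, 20 µg/mL) for 1 h, then given LPS (E. coli 055:B5, 0 or 100 ng/mL) for 3 h. Cells were washed in ice-cold PBS, and cytoplasmic or nuclear fractions were blotted for TLR4, JNK, NF-κB p65 and β-actin. Control was LPS alone.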

Escherichia coli [11] = experiment: Bactericidal activity against Escherichia coli ATCC 25922 at MIC after 5 mins by colony counting assay (reference value: 47.7 CFU); assay type: functional
Escherichia coli [12] = experiment: Antibacterial activity against Escherichia coli ATCC 25922 assessed as cell swelling after 30 mins by scanning electron microscopic analysis; assay type: functional, organism-based
Method in brief: (§6)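 E. coli (about 2 × 10^7 CFU/mL) was exposed to peptide at 1 × MIC, 37 °C, 30 min, beside an untreated control. Cells were pelleted, fixed in 2.5% buffered glutaraldehyde (4 °C, 2 h), post-fixed in 1% osmium tetroxide (2 h), dehydrated through graded ethanol, frozen in tert-butyl alcohol and vacuum-dried, then imaged by SEM.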

RAW264.7 [13] = experiment: Antiinflammatory activity in mouse RAW264.7 cells assessed as inhibition of LPS-induced NO production at 2.5 ug/mL after 24 hrs by spectrophotometric analysis relative to control; assay type: functional; conditions: RAW264.7, 24 h
Method in brief: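 RAW 264.7 cells (1 × 10^7) in RPMI-1640 with 10% FBS and penicillin/streptomycin were treated with peptide (2.5, 5, 10, 20 µg/mL) with or without LPS (E. coli 055:B5, 100 ng/mL) for 24 h. Medium nitrite was measured with Griess reagent at A540 against a NaNO2 standard curve. Control was LPS alone. Mean ± SEM of three separate experiments.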

Escherichia coli [14] = experiment: Antibacterial activity against Escherichia coli ATCC 25922 treated with NaCl after 16 hrs by broth dilution method; assay type: functional; conditions: ATCC 25922, 16 h; method in brief: as §2
Escherichia coli [15] = experiment: Bactericidal activity against Escherichia coli ATCC 25922 at 5 times MIC after 5 mins by colony counting assay (reference value: 47.7 CFU); assay type: functional
Pseudomonas aeruginosa [16] = experiment: Antibacterial activity against Pseudomonas aeruginosa ATCC 27853 treated with NaCl after 16 hrs by broth dilution method; assay type: functional; conditions: ATCC 27853, 16 h; method in brief: as §2
Escherichia coli [17] = experiment: Antibacterial activity against Escherichia coli ATCC 25922 treated with MgCl2 after 16 hrs by broth dilution method; assay type: functional; conditions: ATCC 25922, 16 h; method in brief: as §2
RAW264.7 [18] = experiment: Antiinflammatory activity in mouse RAW264.7 cells assessed as inhibition of LPS-induced MCP1 production after 24 hrs by ELISA; assay type: functional, cell-based; method in brief: as §4
Escherichia coli [19] = experiment: Antibacterial activity against Escherichia coli ATCC 25922 assessed as plasma membrane rupture after 30 mins by scanning electron microscopic analysis; assay type: functional, organism-based; method in brief: as §6
Pseudomonas aeruginosa [20] = experiment: Antibacterial activity against Pseudomonas aeruginosa ATCC 27853 treated with water after 16 hrs by broth dilution method; assay type: functional; conditions: ATCC 27853, 16 h; method in brief: as §2
RAW264.7 [21] = experiment: Cytotoxicity against mouse RAW264.7 cells at >25 ug/mL after 24 hrs by MTT assay; assay type: cell-based; conditions: raw264.7, 24 h
RAW264.7 [22] = experiment: Cytotoxicity against mouse RAW264.7 cells at 100 ug/mL after 24 hrs by MTT assay relative to control; assay type: cell-based; conditions: raw264.7, 24 h
Bacillus subtilis [23] = experiment: Antibacterial activity against Bacillus subtilis 6633 after 16 hrs by broth dilution method; assay type: functional; conditions: Bacillus subtilis, 6633, 16 h; method in brief: as §3
RAW264.7 [24] = experiment: Antiinflammatory activity in mouse RAW264.7 cells assessed as inhibition of LPS-induced IL6 production after 24 hrs by ELISA; assay type: functional, cell-based; method in brief: as §4
Escherichia coli [25] = experiment: Antibacterial activity against Escherichia coli ATCC 25922 after 16 hrs by broth dilution method; assay type: functional; conditions: ATCC 25922, 16 h; method in brief: as §1
Bacillus subtilis [26] = experiment: Antibacterial activity against Bacillus subtilis 6633 treated with MgCl2 after 16 hrs by broth dilution method; assay type: functional; conditions: Bacillus subtilis, 6633, 16 h; method in brief: as §2
Escherichia coli [27] = experiment: Antibacterial activity against Escherichia coli ATCC 25922 treated with CaCl2 after 16 hrs by broth dilution method; assay type: functional; conditions: ATCC 25922, 16 h; method in brief: as §2
Candida albicans [28] = experiment: Antifungal activity against ampicillin, benzylpencillin-resistant Candida albicans 08022821 after 16 hrs by broth dilution method; assay type: functional; conditions: Candida albicans, 08022821, 16 h; method in brief: as §1
Candida albicans [29] = experiment: Antifungal activity against ampicillin, benzylpencillin-resistant Candida albicans 080227710 after 16 hrs by broth dilution method; assay type: functional; conditions: Candida albicans, 080227710, 16 h; method in brief: as §1
RAW264.7 [30] = experiment: Antiinflammatory activity in mouse RAW264.7 cells assessed as inhibition of LPS-induced TLR4 expression at 20 ug/mL preincubated for 1 hr prior to LPS-challenge measured after 3 hrs by Western blotting analysis relative to LPS-treated control; assay type: functional; method in brief: as §5

CC[C@H](C)[C@H](NC(=O)[C@H](Cc1cnc[nH]1)NC(=O)[C@H](CO)NC(=O)[C@@H](NC(=O)[C@@H](NC(=O)[C@@H](NC(=O)[C@@H](NC(=O)[C@H](CCCNC(=N)N)NC(=O)[C@H](CC(C)C)NC(=O)[C@H](CCCCN)NC(=O)[C@H](CCC(=O)O)NC(=O)[C@H](CCCCN)NC(=O)[C@H](CC(C)C)NC(=O)[C@H](CCCCN)NC(=O)[C@@H]1CSSC[C@H](NC(=O)[C@H](CCCCN)NC(=O)[C@@H](N)CCCNC(=N)N)C(=O)N[C@@H](CC(N)=O)C(=O)N[C@@H](Cc2ccccc2)C(=O)N[C@@H](CC(C)C)C(=O)N1)[C@@H](C)O)C(C)C)[C@@H](C)CC)[C@@H](C)O)C(=O)N[C@@H](CC(=O)O)C(=O)N[C@@H](CCCCN)C(=O)N[C@H](C(=O)N[C@@H](CC(C)C)C(=O)N[C@@H](CCCNC(=N)N)C(=O)N1CCC[C@H]1C(=O)N[C@@H](CCC(N)=O)C(=O)NCC(=O)O)C(C)C (H-RKCNFLCKLKEKLRTVITSHIDKVLRPQG-OH; disulfide 3-7)
MIC (Pseudomonas aeruginosa [1]): 2.74 µM (≈ 9.38 µg/mL)
MIC (Candida albicans [2]): 2.35 µg/mL (≈ 0.686 µM)
MIC (Pseudomonas aeruginosa [3]): 10.9 µM (≈ 37.5 µg/mL)
Activity (RAW264.7 [4]): 2.7%
MIC (Pseudomonas aeruginosa [5]): 5.48 µM (≈ 18.8 µg/mL)
MIC (Candida albicans [6]): 1.37 µM (≈ 4.69 µg/mL)
MIC (Bacillus subtilis [7]): > 100 µg/mL
inhibition at 20 µg/mL (RAW264.7 [8]): 60%
MIC (Staphylococcus aureus): 4.69 µg/mL (≈ 1.37 µM)
CFU (Escherichia coli [9]): 0
inhibition (RAW264.7 [10]): Dose-dependent effect
CFU (Escherichia coli [11]): 37.3
Activity (Escherichia coli [12]): Active
inhibition at 2.5 µg/mL (RAW264.7 [13]): 17%
MIC (Escherichia coli [14]): 2.35 µg/mL (≈ 0.686 µM)
CFU (Escherichia coli [15]): 29.7
MIC (Pseudomonas aeruginosa [16]): 9.38 µg/mL (≈ 2.74 µM)
MIC (Escherichia coli [17]): 2.35 µg/mL (≈ 0.686 µM)
inhibition (RAW264.7 [18]): Dose-dependent effect
Activity (Escherichia coli [19]): Active
MIC (Pseudomonas aeruginosa [20]): 18.8 µg/mL (≈ 5.48 µM)
Activity (RAW264.7 [21]): Toxic
Activity (RAW264.7 [22]): 3.3%
MIC (Bacillus subtilis [23]): > 100 µg/mL
inhibition (RAW264.7 [24]): Dose-dependent effect
MIC (Escherichia coli [25]): 1.37 µM (≈ 4.69 µg/mL)
MIC (Bacillus subtilis [26]): 75 µg/mL (≈ 21.9 µM)
MIC (Escherichia coli [27]): 2.35 µg/mL (≈ 0.686 µM)
MIC (Candida albicans [28]): 2.74 µM (≈ 9.38 µg/mL)
MIC (Candida albicans [29]): 5.48 µM (≈ 18.8 µg/mL)
inhibition at 20 µg/mL (RAW264.7 [30]): 85%
